Bioassay records from PubChem BioAssay.
ARFGAP1 inh: inhibitors of rat ARFGAP1 GAP activity, primary screen, biochemical, fluorescence polarization, GDP tracer. AID 651572, 2012. hit rate 0.26% among 360,000. Arfgap1-stimulated ARF1 GTP hydrolysis, GDP FP detection. ADP-ribosylation factor GTPase-activating protein 1 (Rattus norvegicus), Q62848. inhibition, % at 16.5 µM;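 active means inhibition above a per-plate limit, mean inhibition of low control wells plus 3 SD, cut at about 25% in these data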;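 further: 0% = DMSO wells with enzyme and 100% = wells lacking Arfgap1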
Target sequence (Q62848 1-136 limits assumed): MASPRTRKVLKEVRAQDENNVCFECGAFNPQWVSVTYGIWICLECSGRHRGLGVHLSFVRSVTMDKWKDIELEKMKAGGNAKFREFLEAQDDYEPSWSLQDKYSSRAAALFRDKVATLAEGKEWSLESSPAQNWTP
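Material: rat Arfgap1 catalytic domain, aa 1-136; also added: human ARF1(Δ1-17)-GTP substrate; compound dosing: one concentration, 16.5 µM, DMSO 1.26%; incubation: GTP hydrolysis reaction 2 h at 25 °C; measured by: Tracer-displacement fluorescence polarization with EDTA stop, 620/688 nm; evaluation: % inhibition from polarization; repeats: one replicate per compound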
ASAP1 GAP inh: inhibitors of human ASAP1 ArfGAP activity, primary screen, biochemical, fluorescence polarization. Arf-GAP with SH3 domain, ANK repeat and PH domain-containing protein 1 (Homo sapiens), …. ASAP1-stimulated ARF1 GTP hydrolysis, GDP FP detection. inhibition, % at 16.5 µM. hit rate 0.19% among 360,000; in the data active means inhibition above about 25%;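 further: 0% = vehicle with enzyme and substrate and 100% = no enzyme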
CSN deneddyl inh: inhibitors of CSN-mediated cullin deneddylation, primary screen, biochemical, fluorescence polarization, uHTS; Purified CSN, SCF-Nedd8-OG deneddylation; COP9 signalosome complex subunit 5 (Homo sapiens), Q92905; hit rate 0.38% among 360,000; inhibition, % at 12.5 µM; AID 651999, 2013;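 active means pattern-corrected inhibition above about 35%, with an unprinted fluorescence ratio check between 0.5 and 1.5, limit read from the data, passing the limit was not always enough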;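 further: 0% = enzyme with substrate and 100% = substrate without enzyme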
Target sequence (Q92905 whole entry, looked up, one chain of several): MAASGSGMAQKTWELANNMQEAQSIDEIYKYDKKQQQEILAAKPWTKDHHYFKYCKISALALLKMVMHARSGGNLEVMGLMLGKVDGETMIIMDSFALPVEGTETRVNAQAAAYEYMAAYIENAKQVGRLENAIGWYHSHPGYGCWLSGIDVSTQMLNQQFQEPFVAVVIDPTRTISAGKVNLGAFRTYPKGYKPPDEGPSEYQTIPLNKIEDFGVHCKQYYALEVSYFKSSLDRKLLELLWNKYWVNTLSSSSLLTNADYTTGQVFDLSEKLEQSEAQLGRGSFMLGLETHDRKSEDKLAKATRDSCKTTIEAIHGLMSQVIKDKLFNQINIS
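Material: human Csn5 produced in HEK293T cells; Input: enzyme 0.24 nM; Reagent: SCFSkp2-Nedd8OG substrate at 10 nM final; Dosing: 12.5 µM compound; Incubation: 90 min reaction at room temperature; Detection: fluorescence polarization of the substrate; Evaluation: % inhibition of substrate cleavage by Csn5; Control set: substrate-only high control, full reaction low control.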
HNF4A DNA FP: change in binding of human HNF4A to DNA, primary screen, biochemical, fluorescence polarization, FITC-DNA; Hepatocyte nuclear factor 4-alpha (Homo sapiens), P41235; 1 h; activity change, % at 10 µM; hit rate 0.3% among 360,000; in the data active means activity change above about 30%, passing the limit was not always enough
ARFGAP1 confirm: ARFGAP1 inhibitor hit confirmation, biochemical, fluorescence polarization, triplicate; shares compounds with ARFGAP1 inh; ARFGAP1-stimulated ARF1 GTP hydrolysis, GDP tracer FP; inhibition, % at 16.5 µM; hit rate 30% among 890;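 active means average inhibition over triplicates above the hit cutoff set in the earlier primary screen, cut at about 25% in these data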;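 further: 0% = Arfgap1 plus ARF1-GTP with DMSO and 100% = wells lacking Arfgap1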
Active calls of the source: *; / = no result shown. Most compounds without a hit are left out; they make up all but 0.95% or so of the library.

SMILES | ARFGAP1 inh | ASAP1 GAP inh | CSN deneddyl inh | HNF4A DNA FP | ARFGAP1 confirm
CC1CCCC(NC(=O)CSc2nnc(-c3cccnc3)n2N)C1C (stereo not drawn) | -9.1 | -15.9 | 6.6 | 11.5 | /
COc1ccc(NC(=O)c2cccc(N3C(=O)C4C5C=CC(C5)C4C3=O)c2)cc1Cl (stereo not drawn) | 4.7 | 5.1 | -0.2 | 0.8 | /
COc1ccc(C=NNC(=O)NN=Cc2ccc(OC)c(OC)c2)cc1OC | 37.8* | 6.4 | -6.3 | 2.1 | 55.3*
O=C(CSc1nnc(Nc2ccccc2)s1)NC1CCCC1 | 25.5* | 16.2 | -2.1 | -3.0 | -3.7
O=C(CN(CCc1ccccc1)C(=O)c1csnn1)NCc1ccc(F)cc1 | 26.8* | -8.1 | 2.4 | -2.1 | 1.9
COc1ccc(NC(=O)CN(C)CC(=O)Nc2cccc(C(C)=O)c2)cc1 | 1.5 | 7.2 | -2.6 | -1.0 | /
Cc1ncsc1C(=O)N1N=C2/C(=C/c3ccccc3)CCCC2C1c1ccccc1 (stereo not drawn) | 29.6* | -6.0 | 3.7 | 5.0 | -2.4
CCCCNC(=S)NNC(=O)C1=NN(c2cc(C)ccc2C)C(=O)CC1 | 3.1 | -6.0 | -6.3 | -2.6 | /
Cc1cccc(NC(=O)COc2ccccc2C(=O)NC(C)c2ccccc2)c1 (stereo not drawn) | / | / | -4.8 | 3.0 | /
O=C(/C=C/c1ccc([N+](=O)[O-])cc1)c1ccco1 | -13.3 | -4.1 | 3.2 | -1.7 | /
COc1cccc(OC)c1C(=O)OCC(=O)NCCNC(=O)COC(=O)c1c(OC)cccc1OC | 2.1 | -11.1 | -5.3 | -1.4 | /
O=C(CC1c2cc(F)ccc2C=C(c2ccsc2)N1c1ccc(C#CCCO)cc1)c1ccco1 (stereo not drawn) | 25.0* | 10.4 | -3.1 | 0.5 | -0.5
O=C(Nc1ccc(CN2CCOCC2)cc1)c1ccc(-c2cccc(Cl)c2)o1 | 32.4* | 13.6 | 3.7 | 1.9 | 27.3*
COc1ccc(C(=O)C(=O)N2CCN(C(=O)c3cc(C(F)(F)F)cc(C(F)(F)F)c3)CC2)cc1OC | -8.6 | -9.8 | / | / | /
COc1ccccc1-c1csc(C(C)(O)c2cccc(F)c2)n1 (stereo not drawn) | 3.0 | 4.0 | -3.1 | -0.7 | /
CC(C)(C)c1nnc2sc(SCC(=O)N3CCCCC3)nn2c1=O | -12.0 | 3.9 | 6.3 | 2.2 | /
CCc1ccccc1OCC(=O)Nc1cccc(S(=O)(=O)NC2=NCCC2)c1 | 0.4 | 6.0 | -0.7 | -1.3 | /
Cc1nn(C)c(Cl)c1C(=O)NCC(=O)O | -3.3 | 4.3 | -3.2 | 0.0 | /
COc1cc2c(cc1OC)C(NNC(=O)c1ccc(Br)o1)=NC(C)(C)C2 | -4.8 | -15.1 | 2.1 | 1.1 | /
O=c1c2ccccc2oc2ccc(-c3ccc4cc[nH]c4c3)cc12 | / | / | -0.7 | 1.8 | /
Cc1ccc(C)c(N(C(=O)Cn2nnc(-c3cccs3)n2)C(C(=O)NC2CCCC2)c2ccncc2)c1 (stereo not drawn) | 31.3* | -9.1 | -1.1 | -1.1 | -3.3
COc1ccc(/C=C/c2nc(N)nc(-c3ccccc3O)n2)cc1OC | 29.6* | 21.3 | -2.1 | 0.8 | 37.8*
O=c1c2[nH]cnc2n(-c2cccc(F)c2)c(=O)n1Cc1ccccc1 | 24.6* | 0.6 | -2.3 | 0.4 | 3.3
O=C(NCc1ccccc1)C(c1ccncc1)n1c(=O)c(-c2cc3ccccc3[nH]2)nc2ccccc21 (stereo not drawn) | 24.9* | 13.2 | 6.3 | 3.1 | 21.0
COCc1cc(N2CCNC[C@@H]2C)ccc1N1C[C@@H](C)O[C@@H](C)C1 | 0.0 | -6.1 | / | / | /
SMILES | ARFGAP1 inh | ASAP1 GAP inh | CSN deneddyl inh | HNF4A DNA FP | ARFGAP1 confirm
O=[N+]([O-])c1ccc2[nH]c3nc4ccccc4nc3c2c1 | 26.4* | 8.1 | -3.6 | 0.7 | 37.5*
COc1ccc(N2C(=NC(=O)c3ccc(Br)cc3)SC3CS(=O)(=O)CC32)cc1 (stereo not drawn) | 2.4 | -4.1 | -4.4 | -1.2 | /
Cc1ccc(S(=O)(=O)N(Cc2ccccc2F)C(=O)N2CCN(C)CC2)cc1 | 28.7* | -3.2 | -2.5 | -2.0 | 6.1
COc1ccc(NC(=O)CN(C)C(=O)c2cn(-c3ccccc3)nc2-c2ccc(Cl)cc2)cc1 | 26.6* | 1.1 | 2.5 | 4.4 | 8.9
COc1ccc(C(=O)NCc2nnc(SCC(=O)Nc3ccc4c(c3)OCO4)o2)cc1 | 1.6 | 3.2 | 10.3 | -2.0 | /
COC(=O)N/N=C/c1ccc(OS(=O)(=O)c2ccc(C)cc2)c(OC)c1 | 37.2* | 5.2 | 4.6 | 1.1 | -3.6
CC(=O)c1ccc(NC(=O)COC(=O)c2c3c(nc4ccccc24)/C(=C\c2cccs2)CCC3)cc1 | 32.0* | 23.2 | -0.2 | 3.2 | 19.5
CC(=O)c1cccc(NC(=O)CN(C)Cc2ccc(OC(F)F)cc2)c1 | 42.0* | -10.2 | 1.8 | 1.6 | -3.1
CN1c2ccsc2/C(=N/Nc2ccccc2)CS1(=O)=O | 28.7* | -2.4 | -9.9 | -3.5 | 1.3
CC1CC(C)CN(S(=O)(=O)CC23CCC(CC2=O)C3(C)C)C1 (stereo not drawn) | 24.7* | -6.1 | -1.3 | 0.7 | -8.8
Cc1ccc(NC2(C#N)CCCC2)cc1 | 10.8 | -2.9 | 1.1 | 1.2 | /
COc1ccccc1NS(=O)(=O)c1cccc(NC(=O)Cc2cccs2)c1 | 7.7 | 5.7 | 1.8 | 1.2 | /
C=C(C)CC1(NC(C)c2ccccc2)CCCCC1 (stereo not drawn) | 30.6* | 11.7 | 0.1 | 0.2 | -0.8
CCOc1cc2nc(-c3ccc(OC)c(OC)c3)nc(N3CCOCC3)c2cc1OC | 26.2* | 1.5 | / | / | 14.2
CC(Nc1nc(N2CCNCC2)nc2ccccc12)c1ccccc1 (stereo not drawn) | 26.4* | -10.1 | 7.1 | 3.0 | 8.3
COC(=O)[C@H]1[C@H]2C[C@@H]3c4[nH]c5cc(OC)ccc5c4CCN3C[C@H]2C[C@@H](OC(=O)c2cc(OC)c(OC)c(OC)c2)[C@@H]1OC | 27.9* | 6.4 | 1.7 | 10.8 | 2.9
Cn1c(N=Cc2ccc([N+](=O)[O-])cc2)c(N)c(=O)n(C)c1=O | -5.9 | 4.8 | -8.1 | 1.2 | /
C/C(N)=C(/C#N)C(=O)CSc1nncn1-c1ccccc1 | 28.0* | 0.3 | 0.8 | 3.8 | 0.3
Cc1ccccc1OC(=O)c1cccc(S(=O)(=O)N2CCN(C)CC2)c1 | 2.7 | 8.6 | 0.8 | -4.3 | /
c1cncc(Oc2ccc(NCCc3c[nH]c4ccccc34)cc2)c1 | -8.8 | 9.7 | / | / | /
CCOC(=O)N1CCN(C(=O)c2ccc(NS(=O)(=O)c3ccc4[nH]c(=O)[nH]c4c3)cc2)CC1 | -13.6 | -3.4 | -1.1 | 2.2 | /
Cn1c(/C(C#N)=C/c2ccc(O)cc2)nc2ccccc21 | 24.9* | 9.4 | -0.8 | 0.7 | 3.3
CCOC(=O)Cc1csc(NC(=O)CN2C(=O)c3ccccc3S2(=O)=O)n1 | 33.0* | 7.7 | 2.9 | 3.4 | 2.5
